This passage reports selectivity ratio, EC50 and CC50 results from ChEMBL document CHEMBL2203273, “Prostratin and 12-O-tetradecanoylphorbol 13-acetate are potent and selective inhibitors of Chikungunya virus replication” (J Nat Prod, 2012).

SMILES strings stand for the structures. A value given as a limit tells only on which side of the number the result lay.

Data set [1] is described as follows: Selectivity index, ratio of CC50 for african green monkey Vero cells to EC50 for Chikungunya virus 899. The class given is toxicity, cell-based. The settings on record: read-out: Ratio CC50/EC50.
A further data set relates to Chikungunya virus. Put plainly: Antiviral activity against Chikungunya virus 899 infected in african green monkey Vero cells assessed as inhibition of virus-induced cytopathic effect incubated for 6 to 7 days by MTS assay. The class given is functional, cell-based. The settings on record: Chikungunya virus, 899, Vero. The procedure, abridged: (§1)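 Serial dilutions in MEM Rega3 with 2% FCS, L-glutamine and bicarbonate, added with 4× virus dilution and Vero cells (25 000 cells/well, subcultured 1:4, grown 7 days). Incubated 6−7 days, 37 °C, 5% CO2. Read-out is 5% MTS for 1.5 h, absorbance 498 nm. Data are percent of controls, EC50 from dose–response curves. Wells with >50% protection checked microscopically for CPE or altered morphology. Multiple independent experiments.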
For orientation: Damage to the host cells serves as the signal in cytopathic effect assays.

Data set [2] can be described thus: Cytotoxicity against african green monkey Vero cells by MTS assay. The class given is cell-based. Conditions: chlorocebus sabaeus. The procedure, abridged:
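Vero cells (25 000/well) with serial compound dilutions in MEM Rega3 with 2% FCS, no virus, for 6−7 days at 37 °C, 5% CO2. Overall metabolism read by 5% MTS for 1.5 h, absorbance 498 nm. Uninfected control OD 0.6−0.8. CC50 is the concentration inhibiting metabolism by 50%, from dose–response curves. Multiple independent experiments.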
(Formazan colour is commonly taken as a measure of viable cells.)

The next data set relates to Semliki Forest virus. Briefly: Antiviral activity against Semliki forest virus infected in african green monkey Vero cells assessed as inhibition of virus-induced cytopathic effect incubated for 6 to 7 days by MTS assay. The class given is functional, organism-based. Put shortly: as §1
A further data set deals with Sindbis virus. Briefly: Antiviral activity against Sindbis virus HRsp infected in african green monkey Vero cells assessed as inhibition of virus-induced cytopathic effect incubated for 6 to 7 days by MTS assay. The class given is functional, organism-based. The procedure, abridged: as §1

In general, EC50 refers to the concentration needed to bring the measured effect to its halfway point. A word on the CC50: it is the concentration that lowers cell viability or growth by half. Consider `CCCCCCCCCCCCCC(=O)O[C@@H]1[C@@H](C)[C@@]2(O)[C@@H](C=C(CO)C[C@@]3(O)C(=O)C(C)=C[C@@H]23)[C@@H]2C(C)(C)[C@]12OC(C)=O`, for which, in data set [1], the selectivity ratio came out at 1.9. Moreover, in the data set with Chikungunya virus, the EC50 is 2.8 µM. Also, the half-maximal cytotoxic concentration (CC50) in data set [2] came to 5.3 µM.
For the compound `CCN(CC)CCCC(C)Nc1ccnc2cc(Cl)ccc12` (stereo not given) [CHLOROQUINE], the concentration giving a half-maximal response (EC50) was 14 µM in the data set with Semliki Forest virus, 11 µM in the data set on Sindbis virus and 11 µM in the data set with Chikungunya virus. In data set [2], this compound had a CC50 of 89 µM.
As to `CCCCCCCCCCCCCC(=O)O[C@@H]1[C@@H](C)[C@@]2(O)[C@@H](C=C(CO)C[C@]3(O)C(=O)C(C)=C[C@@H]23)[C@@H]2C(C)(C)[C@]12OC(C)=O` [PHORBOL MYRISTATE ACETATE], the figures for the EC50 in the data set with Semliki Forest virus, in the data set with Sindbis virus and with Chikungunya virus were over 162 µM, 2.2 µM and 0.0029 µM, respectively. Also, the selectivity ratio in data set [1] worked out at 1960. In data set [2], this compound registered a 50% cytotoxic concentration (CC50) of 5.7 µM.
Consider `CC1=C[C@H]2[C@@]3(O)[C@H](C)[C@@H](O)[C@]4(O)[C@H]([C@@H]3C=C(CO)C[C@]2(O)C1=O)C4(C)C` [PHORBOL], for which the half-maximal effective concentration (EC50) with Semliki Forest virus is over 274 µM; in the data set on Sindbis virus, over 274 µM; in the data set with Chikungunya virus it was over 343 µM. The selectivity ratio in data set [1] is over 1. The compound also displayed a half-maximal cytotoxic concentration (CC50) in data set [2] of over 343 µM.
In the case of `CC(=O)O[C@@]12C[C@@H](C)[C@@]3(O)[C@@H](C=C(CO)C[C@]4(O)C(=O)C(C)=C[C@@H]34)[C@@H]1C2(C)C` [PROSTRATIN], the EC50 was over 256 µM with Semliki Forest virus, over 256 µM with Sindbis virus and 2.6 µM in the data set with Chikungunya virus. Moreover, the selectivity ratio in data set [1] was found to be 30.3. Besides, in data set [2], half-maximal cytotoxicity (CC50) was put at 79 µM.
Take `CCCCCCCCCCCC(=O)O[C@@H]1[C@@H](C)[C@@]2(O)[C@@H](C(=O)C(CO)=C[C@]3(O)C(=O)C(C)=C[C@@H]23)[C@@H]2C(C)(C)[C@]12OC(C)=O` [TRIGOWIIN A]: the selectivity ratio in data set [1] is over 2.3. Also, the half-maximal effective concentration (EC50) with Chikungunya virus was 43.5 µM. Moreover, the CC50 in data set [2] is over 100 µM.
